Consider two molecules from ChEMBL document CHEMBL1125525, “5'-Azido-delta 8-THC: a novel photoaffinity label for the cannabinoid receptor” (1992).

The structures appear in SMILES notation.

Holding throughout (type): functional
Test [1] has as its system Mus musculus. Put plainly: Induction of ring immobility (catalepsy), measured by in vivo administration of drug in mouse. In a few lines: (§1)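 Male ICR mice dosed intravenously; same animals scored for decreased locomotor activity (sedation), ring immobility (catalepsy), hypothermia and tail-flick antinociception. Dose-response data analysed by ANOVA; ED50 (mg/kg) with 95% confidence limits as potency, maximum effect as efficacy: percent inhibition of locomotion, change in °C for hypothermia, percent immobility for catalepsy, percent maximum possible effect on tail-flick latency.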

The species entered for test [2] is Mus musculus. Put plainly: Antinociception measured in terms of the maximum possible effect (MPE)on latency by mouse tail-flick assay. An outline of the steps:
as §1
Background: Hot-plate and tail-flick tests time the reaction to a heat stimulus.

The species entered for test [3] is Mus musculus. In words: Percent inhibition measured in terms of the maximum possible effect (MPE)on latency by mouse tail-flick assay. In a few lines: as §1
Test [4] relates to Mus musculus. Put plainly: Compound was evaluated by in vivo administration for percent inhibition of locomotion in mice. An outline of the steps: as §1
Test [5] relates to Mus musculus. In words: Compound was evaluated by in vivo administration for its ability to produce sedation. In a few lines:
as §1

In test [6] the test system is Mus musculus. Put plainly: Compound was evaluated by in vivo administration for Percent inhibition of locomotion in mice. In a few lines: as §1
Test [7] relates to Mus musculus. In words: Compound was evaluated by in vivo administration for its ability to produce hypothermia (change in temperature). An outline of the steps:
as §1

Take `CCCCCc1cc(O)c2c(c1)OC(C)(C)[C@@H]1CC=C(C)C[C@@H]21` [DELTA-8-TETRAHYDROCANNABINOL]: the figures for the ED50 in the test on Mus musculus [1], in the test listed under Mus musculus [2] and in the test on Mus musculus [5] were 5.2 mg/kg, 1.5 mg/kg and 1.9 mg/kg, respectively. The molecule further registered an Immobility in the test with Mus musculus [1] of 58%. Besides, the Inhibition – broadly, the relative decrease from the control value, in per cent – is recorded as 100% in the test listed under Mus musculus [3] and 79% in the test on Mus musculus [4].

Regarding `CC1=CC[C@@H]2[C@@H](C1)c1c(O)cc(CCCCCN=[N+]=[N-])cc1OC2(C)C`, the ED50 (commonly the midpoint of the dose-response relation) in the test with Mus musculus [1] worked out at 0.8 mg/kg; in the test listed under Mus musculus [2], 0.1 mg/kg; in the test on Mus musculus [5] it was 0.2 mg/kg; in the test with Mus musculus [7], 0.8 mg/kg. This molecule also returned an Immobility in the test on Mus musculus [1] of 57%. In addition, the Inhibition in the test on Mus musculus [6] turned out to be 73%; in the test listed under Mus musculus [3], 100%.
